Screens as filed in PubChem.
rCAG binder = r(CAG) repeat RNA binding; TO-PRO-1 dye displacement fluorescence; inhibition, % at 3 µM; hit rate 1.3% among 370,000; AID 651821;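 active means inhibition above the plate cutoff, the mean of all test compounds on that plate plus 3 SD, cut at about 35% in these data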;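 further: 0% = DMSO alone and 100% = 100 µM mitoxantrone as full dye displacement; higher means more dye released from RNA so lower well fluorescence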
Scp-1 inhibitor = blocks human Scp-1 phosphatase activity. hit rate 0.88% among 340,000. inhibition, % at 20 µM. Q9GZU7. Recombinant Scp1, phosphopeptide, malachite green phosphate absorbance;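 active means inhibition above about 50% at 20 µM, limit read from the data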;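 further: plate controls were DMSO wells with enzyme for no effect and wells lacking enzyme for full effect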
Target sequence (Q9GZU7 76-261 limits assumed): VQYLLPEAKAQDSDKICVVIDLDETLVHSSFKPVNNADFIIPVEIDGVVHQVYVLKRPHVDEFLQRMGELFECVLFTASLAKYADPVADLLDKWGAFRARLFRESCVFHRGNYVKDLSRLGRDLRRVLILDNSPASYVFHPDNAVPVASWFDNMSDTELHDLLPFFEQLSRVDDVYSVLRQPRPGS
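Test system: SCP-1 phosphatase catalytic domain, residues 76-261; measured by: colorimetric phosphate reagent with accelerator and stabiliser, absorbance at 630 nm; timing: enzyme reaction 45 min at room temperature, colour 5 min, stabilisation 30 min; also added: Phosphorylated 17-residue peptide substrate; compound dosing: one concentration, 20 µM, with 1.0% DMSO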
STEP block = inhibitors of human striatal-enriched phosphatase STEP; P54829; recombinant STEP, OMFP fluorogenic substrate, fluorescence; inhibition, % at 20 µM; hit rate 0.25% among 360,000; AID 588621;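 active means inhibition at 20 µM, scaled per plate between control wells, above about 37%, limit read from the data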;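 further: 0% = DMSO with enzyme and substrate and 100% = substrate only without enzyme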
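Assay system: isolated STEP enzyme. Buffer or medium: pH 6.0 Bis-Tris with DTT and Tween 20. Also added: fluorogenic phosphatase substrate OMFP at 25 µM final. Dosing: 20 µM, 1% DMSO. Timing: 20 min reaction, room temperature, in the dark. Measured by: fluorescence intensity, excitation 480 nm, emission 540 nm. Evaluation: normalized % inhibition.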
LMPTP block = blocks human LMPTP phosphatase. P24666. recombinant LMPTP-A, OMFP fluorogenic substrate, fluorescence intensity. inhibition, % at 20 µM. hit rate 0.22% among 360,000. AID 651560;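 active means compounds that cut the enzyme signal by at least half of the control window in the single-dose screen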;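 further: plate controls were DMSO wells with enzyme plus substrate for no effect and substrate without enzyme for full effect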
Target sequence (P24666 whole entry, looked up): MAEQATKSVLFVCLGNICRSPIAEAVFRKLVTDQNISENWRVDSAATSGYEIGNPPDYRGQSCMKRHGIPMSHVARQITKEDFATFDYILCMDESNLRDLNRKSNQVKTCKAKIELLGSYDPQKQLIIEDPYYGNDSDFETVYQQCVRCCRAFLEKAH
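Assay system: LMPTP-A phosphatase enzyme | Input: 0.625 nM enzyme | Also added: Fluorogenic phosphatase substrate OMFP at 400 µM final | Compound dosing: One test concentration per compound, 20 µM, with 3% DMSO overall | Schedule: 50 min enzyme reaction at room temperature, protected from light | Signal: Fluorescence intensity | Benchmarks: no-enzyme and uninhibited controls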
NadD block = NadD (S. aureus) enzyme inhibition. purified NadD enzyme, colorimetric absorbance read-out. inhibition, % at 20 µM. hit rate 0.78% among 360,000; in the data active means inhibition above about 26%
NadD inh conf = confirmation of Staphylococcus aureus NadD inhibitors; hit rate 13% among 2,000; purified S. aureus NadD, colorimetric enzyme assay; shares compounds with NadD block; inhibition, % at 20 µM; in the data active means inhibition mostly above about 42%, no sharp cut-off; inactive means mostly below about 42%
* marks the source's active call; other numbers are inactive results; / = not tested or not shown. Most compounds without a hit are left out; they make up all but 2.6% or so of the library.

SMILES	rCAG binder	Scp-1 inhibitor	STEP block	LMPTP block	NadD block	NadD inh conf
CCOC(=O)[C@]12CCCCC/C=C\1N(CCc1ccc(Cl)cc1)C(=O)[C@H]2CC(=O)N1CCN(C(=O)C2CC2)CC1	1	/	/	/	/	/
COc1ccccc1/C=C/C(=O)OCC(=O)Nc1nnc(-c2ccccc2)o1	30	11	0	0	15	/
COc1ccc(/C=N/NC(=O)c2nc(Cl)c(Cl)c(N)c2Cl)cc1COc1ccccc1F	10	13	4	3	30*	7
Cc1ccc(Cl)cc1N1CCN(C(=O)c2cc3c(=O)[nH]c4ccccc4c3n2C)CC1	4	-1	2	1	32*	11
Cc1ccc(C(CCN(Cc2ccccc2)C(=O)c2ccco2)c2ccco2)cc1 (centres undefined)	10	10	2	5	38*	37
COc1ccc(CN(Cc2ccc(C(=O)O)cc2)C(=S)Nc2cc(C)cc(C)c2)cc1OC	4	-7	4	-2	9	/
CCSC1=N/C(=C\c2ccc3c(c2)OCO3)C(=O)S1	5	-4	0	2	0	/
S=c1[nH]nc(-c2cc(-c3ccccc3)n[nH]2)n1/N=C/c1ccc(Cl)c(Cl)c1	8	4	-1	21	30*	9
Cc1cc(OCC(=O)Nc2ccc(N3CCCC3)cc2)cc(C)c1Cl	4	-1	3	4	43*	18
O=C(O)c1ccc(-c2nc(-c3ccccc3)c(-c3cccs3)[nH]2)cc1	3	-15	-4	0	-6	/
O=C1NC[C@H](Cc2ccccc2)N(C[C@H]2CCCN2C[C@H](Cc2ccccc2)N2C[C@H](Cc3ccccc3)N(CC3CCCCCC3)C(=O)C2=O)C1=O	8	21	3	6	22	/
N=c1c(C(=O)NCc2ccco2)cc2c(=O)n3ccccc3nc2n1Cc1ccccc1	7	8	4	59*	32*	26
CC(C)C[C@H]1CN([C@@H](Cc2ccccc2)CN2CCC[C@H]2CN2C(=O)C(=O)NC[C@@H]2Cc2ccccc2)C(=O)C(=O)N1CC1CCCCCC1	3	/	/	/	/	/
C#CCOCCOCCOCCNc1nc(N2CCN(C(=O)CCCCCCCCCCNC(=O)[C@@H](CCC(=O)O)n3cc(CCCCCN)nn3)CC2)nc(N2CCN(C(=O)CCCCCCCCCCNC(=O)[C@H](CO)n3cc(CCCSC)nn3)CC2)n1	/	39	4	0	48*	-7
O=c1c2c3nc4ccccc4nc3n(Cc3ccccc3)c2ncn1Cc1ccco1	37*	6	2	62*	39*	14
O=C1NC[C@H](Cc2ccccc2)N(C[C@@H]2CCCN2C[C@H](Cc2ccc(O)cc2)N2C[C@H](Cc3ccccc3)N(CCc3ccccc3)C(=O)C2=O)C1=O	4	/	/	7	30*	32
CCOc1ccc(CCN2C(=S)N([C@@H](CC(C)C)CN3CCCC3CN3C(=S)NC[C@@H]3Cc3ccc(O)cc3)C[C@@H]2Cc2ccccc2)cc1 (some centres undefined)	13	24	4	3	34*	10
COc1cc(/C=N/NC(=O)COc2c(C)cc([N+](=O)[O-])cc2C)ccc1OC(=O)c1ccccc1Br	9	-17	0	3	33*	-3
Cc1ccc(-c2csc(/C=C3\SC(C)C(=O)N3CC(=O)Nc3ccccc3F)n2)cc1 (centres undefined)	8	-5	4	2	32*	15
CN1C(=O)c2cc(NC(=O)Nc3ccccc3)ccc2OC[C@H]2O[C@@H](CC(=O)NCc3ccc(-c4ccccc4)cc3)CC[C@@H]21	17	/	/	/	/	/
Cc1c(OCC(F)(F)F)ccnc1CS(=O)c1nc2ccccc2[nH]1 (centres undefined)	6	-11	3	7	1	/
COC(=O)c1ccc(NC(=O)COc2ccc(C3C(C#N)=C(N)Oc4c3ccc3ccccc43)cc2OC)cc1 (centres undefined)	24	-6	-4	1	51*	29
Cn1c(N)c(C(=O)COC(=O)c2cc(C3CC3)nc3ccccc23)c(=O)n(Cc2ccccc2)c1=O	13	0	-2	3	43*	7
CS(=O)(=O)N(CC(=O)N1CCOCC1)c1ccc(Cl)cc1	-1	-2	-2	0	2	/
Cc1ccc2nc(N/N=C\c3ccc([N+](=O)[O-])o3)nc(-c3ccccc3)c2c1	4	38	5	8	37*	11
SMILES	rCAG binder	Scp-1 inhibitor	STEP block	LMPTP block	NadD block	NadD inh conf
COC(=O)C1CN(Cc2cn(Cc3ccc(Cl)cc3)nn2)CCS(=O)(=O)N1Cc1ccc(OC)cc1 (centres undefined)	7	/	/	/	/	/
CCCCCCCCCCCCCCCC[n+]1ccc(C(N)=O)cc1	9	47	9	5	29*	-5
Cc1cccc(OCCCN2CCC(C(O)(c3ccccc3)c3ccccc3)CC2)c1	0	/	/	/	/	/
Cc1ccc(-c2ccc(/C=N/N=C3/NC(=O)C(CC(=O)O)S3)o2)c([N+](=O)[O-])c1 (centres undefined)	25	-4	4	1	10	/
C=CCNc1nc(NCc2ccc(NC(C)=O)cc2)c2sc(-c3ccccc3)cc2n1	5	/	4	4	31*	22
CCOC(=O)CC[C@@]1(C(=O)OCC)C[C@@H](CC(=O)NCCCOC)C(=O)N2CCCC=C21	2	/	/	/	/	/
CCOC(=O)CC[C@@H]1CC[C@]2(CCCN(C(=O)C3CCCCC3)C2)O1	1	/	/	/	/	/
CCOC(=O)N1CCN(C(=O)C[C@H]2C[C@@]3(C(=O)OC)C(=C[C@H](COCc4ccccc4)O[C@@H]3C)N(CCc3ccc(OC)c(OC)c3)C2=O)CC1	3	/	/	/	/	/
CCCOc1ccc(C(=O)NNC(=S)NC(=O)c2cc(-c3ccccc3)nc3ccccc23)cc1	3	-5	2	1	62*	13
COc1ccc(-c2cccc(C3CC=CC4C3C(=O)N(Cc3ccccc3)C4c3ccc4ccccc4c3)c2)cc1 (centres undefined)	11	-7	3	6	31*	5
c1ccc(C2Nc3cccc4cccc(c34)N2)cc1	15	41	4	3	12	/
COc1cccc(C=C(C#N)C(=O)c2ccccc2)c1	5	/	-1	0	32*	18
CCCCCCCCOC(=O)c1c(CSC(=N)N)n(C)c2cc(Br)c(OC(C)=O)cc12	0	3	6	-5	42*	32
COCCn1c(=NC(=O)c2sc3ccccc3c2Cl)sc2cc(S(N)(=O)=O)ccc21	13	-5	-1	1	29*	17
CCn1c(=O)c(C(=O)Nc2ccccc2F)c(O)c2ccccc21	3	-1	-1	0	-7	/
Cc1ccc(C(=O)/C=C/c2ccc(-c3ccc(C)cc3)o2)cc1	18	-10	-2	0	34*	4
CCOC(=O)[C@]12CCCC3=C1N(CCC3)C(=O)[C@@H](CC(=O)NCc1cccc3ccccc13)C2	-1	/	/	/	/	/
Cc1c(-c2cccc(Cl)c2)nc2ccccc2c1C(=O)OC/C(O)=C(\C#N)c1nc2ccccc2[nH]1	11	12	2	3	70*	-1
CCC(=O)Nc1ccc(C(=O)COC(=O)c2nc3nccc(C)n3n2)cc1	29	72*	5	46	46*	86*
